Test results published in article PMC8525972 (mAbs, 2021).

Columns and labels:
[1] = system: human IgG; assay: Fluorescence intensity mix-and-read assay, human IgG titration; format: binding
Summary of the method: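 Human IgG (0–2.5 g/L) diluted in PBS and mixed 1:1 with fluorescein-Ahx-labelled Fc-III peptide probe in PBS; probe tested at 25–500 nM, and at 50 nM and 2000 nM for linear quantitation. Plate read immediately, intensity at Ex 485/Em 535 nm. Normalised intensity is the fold change over probe alone without IgG.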

[2] = system: human IgG; assay: Fluorescence polarization mix-and-read assay, human IgG titration; format: binding; settings: 50 nM probe, human IgG 0 to 2.5 g/L
Summary of the method: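 Fluorescein-labelled probes (Fc-III peptide, protein G, peptide-H) at 50 nM mixed with human IgG at 0–2.5 g/L in PBS. Polarisation read immediately at Ex 485/Em 535 nm. mP is (I∥ − I⊥)/(I∥ + I⊥) × 1000. Curves fitted with a 4-parameter logistic.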

[3] = system: human IgG; settings: ref [40],[41]; cited from earlier work
[4] = Fluorescence intensity of probe with hydroxypropyl-β-cyclodextrin; format: physicochemical; settings: 50 nM probe; increasing HP-β-cyclodextrin
[5] = system: polyclonal human IgG; assay: Fluorescence intensity, human IgG in CHO cell culture fluid; format: binding
Summary of the method: (§1)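 CHO-S cells grown in CD CHO medium with 4 mM L-glutamine to 3.31 × 10^6 cells/mL at 96.1% viability. Fluid clarified by 8000×g for 30 min, then 0.2 µm filtration. Antibody spiked into this fluid and mixed 1:1 with 100 nM Fc-III probe in PBS; read immediately at Ex 485/Em 535 nm. Detection limit is signal above blank + 3 StdDev of blank.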

[6] = system: polyclonal human IgG; assay: Fluorescence polarization, human IgG in CHO cell culture fluid; format: binding; settings: 100 nM probe in CHO-CCF
[7] = system: IgG; settings: cited from earlier work
[8] = system: murine-IgG1; assay: Fluorescence intensity, murine IgG1 in CHO cell culture fluid; format: binding
Summary of the method: as §1

[9] = system: murine IgG1; settings: ref [41]; cited from earlier work
[10] = biological target: adalimumab biosimilar IgG1 (Homo sapiens, UniProt P01857); assay: Fluorescence intensity, adalimumab biosimilar in CHO cell culture fluid; format: binding
Summary of the method: as §1

[11] = system: human-IgG; assay: SpA competition with Fc-III probe/human IgG mixture, fluorescence intensity; format: binding; settings: IgG 0.005 g/L (30 nM), Fc-III probe 50 nM, 120 min
Summary of the method: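 Unlabelled SpA serially diluted in PBS and added at 0.02 nM–1 µM final to human IgG (33 nM, 0.005 g/L) plus Fc-III probe (50 nM). PBS alone served as negative control. Incubated 120 min for equilibration, then fluorescence intensity read at Ex 485/Em 535 nm.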

[12] = system: IgG; settings: ref [16],[17]; cited from earlier work

Sequence of adalimumab biosimilar IgG1 (P01857 1-330 isoform P01857-1, other chains not shown): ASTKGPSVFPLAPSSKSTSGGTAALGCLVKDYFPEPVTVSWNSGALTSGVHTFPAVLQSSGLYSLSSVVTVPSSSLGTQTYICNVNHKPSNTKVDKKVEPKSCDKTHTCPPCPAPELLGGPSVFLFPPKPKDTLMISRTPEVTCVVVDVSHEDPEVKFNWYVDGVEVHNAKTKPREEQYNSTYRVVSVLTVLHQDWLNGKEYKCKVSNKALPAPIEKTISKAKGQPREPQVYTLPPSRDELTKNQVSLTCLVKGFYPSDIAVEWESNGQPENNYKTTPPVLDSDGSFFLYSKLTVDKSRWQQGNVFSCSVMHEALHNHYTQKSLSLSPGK

In the case of “Fluorescein-Ahx-DCAWHLGELVWCT-NH2 (disulfide) [Fc-III probe]”, the “Fold increase in fluorescence intensity at lowest IgG concentration” value ([1]; 25 nM probe, 0.00025 g/L IgG) is reported as 1.16 fold, the “Linear quantitation range (IgG concentration)” value ([1]; 2000 nM Fc-III probe, listed as fluorescein labeled Fc-III) is reported as 0.025 to 0.1 g/L and the “Polarization dynamic range, difference between bound and free probe (Δ mP)” value ([2]; 96-well plate, Ex 485 nm/Em 535 nm) is reported as 260 mP. The “Lowest IgG concentration required to produce half-maximal response” value ([2]; fluorescence polarization) was 0.001 g/L, the “Binding of human IgG (subtypes 1–4) to Fc-III relative to pure IgG1” value [3] was “binds Fc-III less well than pure IgG1” and the “Fluorescence intensity increase on addition of HPβCD” value [4] was 2.1 fold. The Fluorescence intensity increase ([5]; 100 nM probe in CHO-CCF, 2.5 g/L human IgG) was ~ 1.8 fold, the “Limit of detection compared with HPLC or ELISA” value ([5]; IgG in CHO-CCF) was “comparable to those of HPLC or ELISA” and the “Limit of detection by fluorescence intensity” value ([5]; human IgG, 100 nM probe in CHO-CCF, signal > blank intensity + 3StdDev of blank) was 0.00025 g/L. For the same substance, the “Polarization changes, human IgG versus adalimumab biosimilar” value [6] was “nearly identical fluorescence polarization changes”, the “Binding affinity for IgG, Fc-III versus SpG” value [7] was “comparable binding affinity for IgG” and the Detection limit ([8]; murine IgG1, 100 nM probe in CHO-CCF) was 0.1 g/L. For the same substance, the “Detection limit for murine IgG1 relative to human IgG” value ([8]; murine IgG1 versus human IgG) was 1000 times, the “Binding to murine IgG1” value [9] was “binds relatively poorly” and the Fluorescence intensity increase ([10]; 100 nM probe in CHO-CCF, 2.5 g/L adalimumab (IgG1 mAb)) was ~ 1.8 fold. The “Adalimumab biosimilar detected down to” value ([10]; CHO cell culture fluid, fluorescence intensity) was 100 ng/mL.
For “SpA: unlabeled Staphylococcal protein A, competitor binding to the same location on Fc as Fc-III”, the “Fluorescence intensity of Fc-III/IgG mixture with 500 nM SpA” value ([11]; 500 nM SpA) was “fell to that of free Fc-III probe” and the “Effect of unlabeled SpA on emission intensity of IgG/Fc-III probe mixture” value ([11]; SpA 0.02 nM to 1 µM in PBS) was “markedly diminished”.
For “fluorescein-labeled protein A (SpA): fluorescein-labeled protein A, literature comparison”, the “IgG binding-induced fluorescence enhancement of fluorescein-labeled protein A” value [12] is given as “IgG binding-induced fluorescence enhancement”.
